Published values of several laboratories.
Lines come from different studies, so protocols differ.
Cell line: A549

C=C(Cl)C(=O)Nc1cc(Nc2nc(N3CCCC3)c3sccc3n2)c(OC)cc1N(C)CCN(C)C has an IC50 of 4.54 µM (cell growth or viability; MTT).
With CS(=O)(=O)c1ccc(-n2cc(/C=N/N=c3\[nH]c(-c4ccc([N+](=O)[O-])cc4)cs3)c(-c3ccc([N+](=O)[O-])cc3)n2)cc1 the IC50 was 22.2 µM (cell growth or viability; MTT; 48 h).
The IC50 of CCOc1ccc(/C=C2\SC(=S)N(CC(=O)Nc3ccccc3)C2=O)cc1 is reported as 10.3 µM (cell growth or viability; MTT).
CCCCNC(=O)NNC(=O)c1ccc(Nc2nccc(-c3ccccn3)n2)cc1 gave an IC50 of over 40 µM (cell growth or viability; MTT; 24 h).
The IC50 of CC1=C(O)C(=O)C=C2C1=CC=C1[C@@]2(C)CC[C@@]2(C)[C@@H]3C[C@](C)(C(=O)OCCCO)CC[C@]3(C)CC[C@]12C is reported as 4.3 µM (cell growth or viability; MTT; 48 h).
The IC50 of C[C@H]1Oc2cc(cnc2N)-c2c(nn(C)c2C#N)CN(C)C(=O)c2ccc(F)cc21 is reported as over 8.4 µM (cell growth or viability).
With Oc1ncnc2cc(Nc3nc(-c4ccc(Cl)cc4)cs3)ccc12 the IC50 was 20.8 µM (cell growth or viability; MTT).
For CC(=O)O[C@H]1C(=O)[C@@]2(C)[C@H]([C@H](OC(=O)c3ccccc3)[C@]3(O)C[C@H](OC(=O)[C@H](O)[C@@H](NC(=O)c4ccccc4)c4ccccc4)C(C)=C1C3(C)C)[C@]1(OC(C)=O)CO[C@@H]1C[C@@H]2O, the IC50 was 0.0025 µM (cell growth or viability; SRB).
With COc1cc(C=C(C(=O)/C=C/c2ccc(OC)c(OC)c2)C(=O)/C=C/c2ccc(OC)c(OC)c2)ccc1O the IC50 was under 0.2 µM (colony formation; 9 days).
CC(C)=CCC[C@](C)(O)[C@H]1CC[C@]2(C)[C@@H]1[C@H](O)C[C@@H]1[C@@]3(C)CC[C@H](O[C@@H]4O[C@H](CO)[C@@H](O)[C@H](O)[C@H]4O[C@@H]4O[C@H](CO)[C@@H](O)[C@H](O)[C@H]4O)C(C)(C)[C@@H]3CC[C@]12C gave an IC50 of over 100 µM (cell growth or viability; MTT; 72 h).
CN1C(=O)/C(=N\NC(=O)c2cc3ccccc3[nH]2)c2ccccc21 gave an IC50 of 4.04 µM (cell growth or viability).
COc1cc([C@@H]2c3cc4c(cc3[C@@H](O[C@@H]3O[C@@H]5CO[C@@H](C)O[C@H]5[C@H](O)[C@H]3O)[C@H]3COC(=O)[C@H]23)OCO4)cc(OC)c1O has an IC50 of 4.1 µM (cell growth or viability; fluorescence; 48 h).
For COc1cc(N(C)CCN(C)C)c(NC(=O)C=C(C)C)cc1Nc1nc(Nc2cnn(C)c2)c2sccc2n1, the IC50 was 1.56 µM (cell growth or viability; MTT).
O=C(N/N=C/c1cccn1CCN1CCOCC1)Nc1cc2c(Nc3ccc(F)c(Cl)c3)ncnc2cc1O[C@H]1CCOC1 gave an IC50 of 1.32 µM (cell growth or viability; MTT; 72 h).
For COc1ccc(-c2nc(C(=O)Nc3nnc(-c4cc5ccccc5[nH]4)s3)cc3c2[nH]c2ccccc23)cc1, the IC50 was 2.82 µM (cell growth or viability; MTT; 72 h).
With COc1cc2c(Nc3ccc(NC(=O)c4ccccc4)cc3)ncnc2cc1OCCCN1CCOCC1 the IC50 was 3.2 µM (cell growth or viability; MTS; 48 h).
CCN(CC)CCNC(=O)c1c(C)[nH]c(/C=C2\C(=O)Nc3ccc(F)cc32)c1C has an IC50 of 4.56 µM (cell growth or viability; 72 h).
For OCc1ccc2c(c1C#Cc1ccc(O)cc1)C(c1ccc(O)cc1)(c1ccc(O)cc1)c1cc(O)ccc1-2, the IC50 was over 50 µM (cell growth or viability; MTT; 48 h).
COC(=O)/C=C1\S/C(=N\C(=O)c2ccc3ccccc3c2)N(C2CCCCC2)C1=O has an IC50 of 13.4 µM (cell growth or viability; 48 h).
COCCCOc1ccnc(COc2ccc(NC(=O)Nc3ccc(Cl)c(C(F)(F)F)c3)cc2)c1C gave an IC50 of 6.19 µM (cell growth or viability; MTT; 72 h).
O=C(N/N=C/CN1CCCCC1)Nc1cc2c(Nc3ccc(F)c(Cl)c3)ncnc2cc1O[C@H]1CCOC1 has an IC50 of 4.2 µM (cell growth or viability; MTT; 72 h).
With COc1cc(N(C)CCN(C)C)c(NC(=O)C=C(C)C)cc1Nc1nc(N2CCc3sccc3C2)c2sccc2n1 the IC50 was 27.9 µM (cell growth or viability; MTT).
For NNc1nc(Nc2ccccc2)nc(Nc2ccc(Br)cc2)n1, the IC50 was over 30 µM (cell growth or viability; SRB; 72 h).
COc1ccnc(COc2ccc(NC(=O)Nc3ccc(Cl)cc3)cc2)c1OC has an IC50 of 10.4 µM (cell growth or viability; MTT; 72 h).
COc1cc2ncnc(Nc3ccc(F)c(Cl)c3)c2cc1NC(=O)N/N=C/CN1CCN(C)CC1 has an IC50 of 6.6 µM (cell growth or viability; MTT; 72 h).
With Cc1ccc(C)n1-c1ccc(-c2nnc(S)s2)cc1 the IC50 was 223 µM (cell growth or viability; MTT; 72 h).
C=CC(=O)Nc1cccc(Nc2nc(Nc3ccc(OCCOC)cc3)ncc2F)c1 has an IC50 of 4.96 µM (cell growth or viability).
CNC(=O)c1cc(Oc2ccc(NC(=O)Nc3ccc(Cl)c(C(F)(F)F)c3)cc2)ccn1 gave an IC50 of 2.12 µM (cell growth or viability; MTT; 72 h).
The IC50 of CCC(=O)Nc1cc(Nc2nc(N3CCc4sccc4C3)c3cccnc3n2)c(OC)cc1N1CCN(CC)CC1 is reported as 21.9 µM (cell growth or viability; MTT).
With CC(=O)O[C@H]1C(=O)[C@@]2(C)[C@H]([C@H](OC(=O)c3ccccc3)[C@]3(O)C[C@H](OC(=O)[C@H](O)[C@@H](NC(=O)c4ccccc4)c4ccccc4)C(C)=C1C3(C)C)[C@]1(OC(C)=O)CO[C@@H]1C[C@@H]2O the IC50 was 0.0206 µM (cell growth or viability; CCK-8; 72 h).
The IC50 of COc1ccccc1/C=C/CNCC(O)COc1ccc2[nH]c3ccccc3c2c1 (centres unmarked) is reported as 9.1 µM (cell growth or viability; CCK-8; 72 h).
COc1cccc(Oc2ccccc2NC(=O)CNC(=O)c2c(C)cc(C)cc2C)c1 has an IC50 of 4.7 µM (cell growth or viability).
COCCCOC(=O)[C@]1(C)CC[C@]2(C)CC[C@]3(C)C4=CC=C5C(=CC(=O)C(O)=C5C)[C@]4(C)CC[C@@]3(C)[C@@H]2C1 has an IC50 of 3.22 µM (cell growth or viability; MTT; 48 h).
The IC50 of COc1ccccc1OCCNC(=O)COc1cccc2[nH]c3ccccc3c12 is reported as over 100 µM (cell growth or viability; CCK-8; 72 h).
For CCC(=O)Nc1cc(Nc2nc(N3CCc4sccc4C3)c3cccnc3n2)c(OC)cc1N1CCN(C(C)=O)CC1, the IC50 was 7.01 µM (cell growth or viability; MTT).
The IC50 of COc1ccc(-c2nn(-c3ccc(S(C)(=O)=O)cc3)cc2C=N/N=c2\[nH]c(-c3ccc([N+](=O)[O-])cc3)cs2)cc1 is reported as 4.03 µM (cell growth or viability; MTT; 48 h).
COc1ccccc1CCCNCC(O)COc1cccc2[nH]c3ccccc3c12 (centres unmarked) gave an IC50 of 11.8 µM (cell growth or viability; CCK-8; 72 h).
The IC50 of CCN(CC)CCCn1cccc1/C=N/NC(=O)Nc1cc2c(Nc3ccc(F)c(Cl)c3)ncnc2cc1OC is reported as 2.38 µM (cell growth or viability; MTT; 72 h).
For COc1ccnc(COc2ccc(NC(=O)Nc3cc(F)cc(F)c3)cc2)c1OC, the IC50 was 17.3 µM (cell growth or viability; MTT; 72 h).
With O=C(NC(=S)Nc1ccc([N+](=O)[O-])cc1)c1ccc2ccccc2c1 the IC50 was 5.24 µM (cell growth or viability; 48 h).
With O=C(N/N=C/CN1CCCC1)Nc1cc2c(Nc3ccc(F)c(Cl)c3)ncnc2cc1O[C@H]1CCOC1 the IC50 was 6.48 µM (cell growth or viability; MTT; 72 h).
